Columns and labels:
[1] = test system: Human immunodeficiency virus 1; test: Antiviral activity against HIV1 3B infected in human MT4 cells assessed inhibition of viral-induced cytopathic effect after 5 days; type: functional, organism-based; conditions: Human immunodeficiency virus 1, 3B, MT4, 120 h
How it was run: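 MT-4 cells infected with HIV-1 IIIB at about 100 times the CCID50 per mL of suspension, then mixed 1:1 with serial compound dilutions and incubated at 37 °C for five days. Viable cell number was then determined.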

[2] = target: Human immunodeficiency virus type 1 reverse transcriptase (Human immunodeficiency virus 1, UniProt Q72547, Y181I); test: Inhibition of HIV1 reverse transcriptase Y181I mutant by RNA-dependent DNA polymerase activity assay
[3] = Selectivity index, ratio of CC50 for human MT4 cells to EC50 for HIV1 3B; type: toxicity, cell-based; conditions: read-out: Ratio CC50/EC50
[4] = target: Human immunodeficiency virus type 1 reverse transcriptase (Human immunodeficiency virus 1, UniProt Q72547, K103N); test: Inhibition of HIV1 reverse transcriptase K103N mutant by RNA-dependent DNA polymerase activity assay
[5] = target: Human immunodeficiency virus type 1 reverse transcriptase (Human immunodeficiency virus 1, UniProt Q72547, L100I); test: Inhibition of HIV1 reverse transcriptase L100I mutant by RNA-dependent DNA polymerase activity assay
[6] = Cytotoxicity in human MT4 cells assessed as reduction in cell viability; type: cell-based
[7] = target: Human immunodeficiency virus type 1 reverse transcriptase (Human immunodeficiency virus 1, UniProt Q72547); test: Inhibition of RNA-dependent DNA polymerase activity of HIV1 reverse transcriptase using poly(rA)/pligo(dT) template

Row | Structure (SMILES) | EC50 [1] [nM] | IC50 [2] [nM] | selectivity ratio [3] | IC50 [4] [nM] | IC50 [5] [nM] | CC50 [6] [nM] | IC50 [7] [nM]
1 | Cc1cc(C)cc(S(=O)(=O)n2c(=O)[nH]c3ccc(Cl)cc32)c1 | 2.2 | > 40000 | 17800 | 400 | 9 |  | 
2 | Cc1cccc(S(=O)(=O)n2c(=O)[nH]c3ccc(Cl)cc32)c1 | 15.1 | > 40000 | > 20500 | 10000 | 70 | > 308000 | 21
3 | Cc1ccc(S(=O)(=O)n2c(=O)[nH]c3ccc(Cl)cc32)cc1 | 46 |  | 2900 |  |  | 134000 | 149
4 | O=c1[nH]c2ccc(Cl)cc2n1S(=O)(=O)c1cccc(OC(F)(F)F)c1 | 3660 |  | > 35 |  |  | > 128000 | 305
5 | Cc1cc(C)cc(S(=O)(=O)n2c(=O)[nH]c3ccc(Cl)nc32)c1 | 26 | 27000 | > 10500 | 2800 | 70 | > 272000 | 20
6 | Cc1ccc(S(=O)(=O)n2c(=O)[nH]c3ccc(Cl)cc32)c(C)c1 | 120 |  | 327 |  |  | 39300 | 630
7 | Cc1ccc(C)c(S(=O)(=O)n2c(=O)[nH]c3ccc(Cl)cc32)c1 | 9.7 | > 40000 | > 37100 | > 40000 | 380 | > 371000 | 49
8 | Cc1ccc(S(=O)(=O)n2c(=O)[nH]c3ccc(Cl)cc32)cc1C | 6 | > 40000 | > 61900 | 2610 | 30 | > 371000 | 4
9 | COc1cccc(S(=O)(=O)n2c(=O)[nH]c3ccc(Cl)cc32)c1 | 35 | > 40000 | > 10500 | 10900 | 330 | > 369000 | 52
10 | Cc1cc(C)c(C)c(S(=O)(=O)n2c(=O)[nH]c3ccc(Cl)cc32)c1C | 63 | > 40000 | > 5410 | > 40000 | 180 | ≥ 343000 | 40
11 | O=c1[nH]c2ccc(Cl)cc2n1S(=O)(=O)c1cc(C(F)(F)F)cc(C(F)(F)F)c1 | 310 |  | 104 |  |  | 32300 | 310
12 | Cc1ccccc1S(=O)(=O)n1c(=O)[nH]c2ccc(Cl)cc21 | 1920 |  | > 201 |  |  | > 387000 | 269
13 | Cc1c(C)c(C)c(S(=O)(=O)n2c(=O)[nH]c3ccc(Cl)cc32)c(C)c1C | 129 | > 40000 | 1830 | 6700 | 80 | 236000 | 47
14 | Cc1cc(C)c(S(=O)(=O)n2c(=O)[nH]c3ccc(Cl)cc32)c(C)c1 | 1000 | > 40000 | > 355 | > 40000 | 10 | > 356000 | 1.2
15 | O=c1[nH]c2ccc(Cl)cc2n1S(=O)(=O)c1cccc(C(F)(F)F)c1 | 500 |  | > 664 |  |  | > 332000 | 1720
16 | O=C1Nc2ccc(Cl)cc2[C@@](C#CC2CC2)(C(F)(F)F)O1 [EFAVIRENZ] |  |  |  |  |  | > 6000 | 
17 | Cc1ccnc2c1NC(=O)c1cccnc1N2C1CC1 [NEVIRAPINE] |  |  |  |  |  | > 15000 | 

Source: ChEMBL document CHEMBL1156899, “Novel 1,3-dihydro-benzimidazol-2-ones and their analogues as potent non-nucleoside HIV-1 reverse transcriptase inhibitors” (Bioorg Med Chem, 2010)
